Data as given in publication PMC4451255 (Bioorganic & medicinal chemistry, 2015).
Where a chain is given by its changes, count along the chain named.

Tests used:
wild-type Shp2 [1] = target: T1, wild-type Shp2 (Homo sapiens, UniProt Q06124); assay: SDS/PAGE and fluorescence visualization of protein/FlAsH complexes; format: binding; settings: 6 μM FlAsH, 2 μg enzyme, UV visualization
T1 sequence (Q06124 247-517 limits assumed): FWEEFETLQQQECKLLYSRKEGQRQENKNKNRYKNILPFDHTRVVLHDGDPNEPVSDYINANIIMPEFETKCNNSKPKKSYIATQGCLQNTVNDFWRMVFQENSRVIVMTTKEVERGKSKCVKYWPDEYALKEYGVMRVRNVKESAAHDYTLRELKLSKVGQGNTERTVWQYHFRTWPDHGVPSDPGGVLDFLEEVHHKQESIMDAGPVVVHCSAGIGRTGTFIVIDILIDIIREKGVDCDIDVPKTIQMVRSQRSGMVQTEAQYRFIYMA

P87C/A122C PTP1B [2] = target: T2, P87C/A122C PTP1B (Homo sapiens, UniProt P18031, A122C/P87C); assay: as above; format: binding; settings: 6 μM FlAsH, UV visualization, band at 45 kD
T2 sequence (P18031 3-277 P87C/A122C limits assumed): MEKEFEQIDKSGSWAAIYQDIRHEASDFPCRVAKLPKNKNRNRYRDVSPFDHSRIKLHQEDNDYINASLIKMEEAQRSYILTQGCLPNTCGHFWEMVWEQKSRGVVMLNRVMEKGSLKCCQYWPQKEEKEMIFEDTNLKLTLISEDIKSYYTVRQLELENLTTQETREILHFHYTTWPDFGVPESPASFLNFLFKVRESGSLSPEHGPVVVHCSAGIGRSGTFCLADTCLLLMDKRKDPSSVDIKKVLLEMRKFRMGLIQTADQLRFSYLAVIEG

wild-type PTPH-1 [3] = assay: FlAsH inhibition of purified PTP catalytic domain, pNPP assay; format: biochemical, human; settings: purified enzyme 50 nM, one equivalent of FlAsH
In short: (§1)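 His6-tagged PTP catalytic domains (50 nM) are pre-incubated 120 min at 37 °C with test compound or DMSO (1% v/v). Activity is then assayed at 37 °C with pNPP at each enzyme's previously determined KM in 50 mM 3,3-dimethylglutarate pH 7.0, 1 mM EDTA, 50 mM NaCl. The reaction is quenched with NaOH and A405 read. Activity is normalized to DMSO-only control, triplicate, ≥3 independent experiments.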

wild-type PTPH-1 [4] = assay: FlAsH inhibition of total PTP activity of crude E. coli lysates, pNPP; format: biochemical, human; settings: whole-cell E. coli lysate, FlAsH concentrations that strongly inhibit the mutant
In short: (§2)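 Cells are lysed by French press (~2000 psi) in 50 mM Tris pH 7.8, 500 mM NaCl, 5 mM imidazole. Clarified lysate takes compound or DMSO (1%) for 120 min at 37 °C. Total pNPP activity is normalized to DMSO.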

wild-type HePTP [5] = assay: FlAsH inhibition of purified PTP catalytic domain, pNPP assay; format: biochemical, human; settings: purified enzyme 50 nM, one equivalent of FlAsH
In short: as §1

P87C PTP1B [6] = target: T3, P87C PTP1B (Homo sapiens, UniProt P18031, P87C); assay: FlAsH inhibition of purified PTP catalytic domain, pNPP assay; format: biochemical; settings: 500 nM FlAsH, continuous pNPP assay
T3 sequence (P18031 3-277 P87C limits assumed): T2 sequence (P18031 3-277 P87C/A122C limits assumed) with C120A
In short: (§3)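 No pre-incubation. pNPP at the enzyme's KM is held with 500 nM test compound or DMSO (1%) in pH 7.0 PTP buffer at 37 °C, and reactions are started by adding His6-tagged catalytic domain (50 nM). A405 is monitored continuously at 37 °C. Rates over 1-min windows are normalized to DMSO control; three independent runs are averaged and fitted as single-variable exponential decay.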

P2285C/Q2320C FAP-1 [7] = assay: FlAsH inhibition of total PTP activity of crude E. coli lysates, pNPP; format: biochemical, human; settings: whole-cell E. coli lysate
In short: as §2

wild-type HePTP [8] = assay: as above; format: biochemical, human; settings: whole-cell E. coli lysate, FlAsH concentrations that strongly inhibit the mutant
In short: as §2

wild-type PTP1B [9] = assay: FlAsH inhibition of purified PTP catalytic domain, pNPP assay; format: biochemical, human; settings: purified enzyme 50 nM, 120-minute pre-incubation
In short: as §1

V368C Shp2 [10] = target: T4, V368C Shp2 (Homo sapiens, UniProt Q06124, V368C); assay: Mass-spectrometry-based FlAsH-induced cysteine-protection assay; format: binding; settings: 2.7 μM enzyme, 27 μM FlAsH, 50 mM iodoacetic acid, LC/MS/MS
T4 sequence (Q06124 247-517 V368C limits assumed): T1 sequence (Q06124 247-517 limits assumed) with V122C
In short: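 Enzyme (2.7 μM) is incubated 30 min with 27 μM test compound or DMSO in pH 7.0 dimethylglutarate/EDTA/1 mM TCEP. Free cysteines are carboxymethylated with 50 mM iodoacetic acid (30 min), quenched with 100 mM TCEP, precipitated and gel-separated, then trypsin-digested in gel. Nano-LC/MS/MS uses HCD. Peptide precursor intensity ratios (compound/DMSO) are normalized to the mean of non-cysteine peptide ratios.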

P87C PTP1B [11] = target: T3, P87C PTP1B; assay: SDS/PAGE and fluorescence visualization of protein/FlAsH complexes; format: binding; settings: 6 μM FlAsH, UV visualization
P2285C/Q2320C FAP-1 [12] = assay: FlAsH inhibition of purified PTP catalytic domain, pNPP assay; format: biochemical, human; settings: purified enzyme 50 nM, one equivalent of FlAsH
In short: as §1

wild-type Shp2 [13] = target: T1, wild-type Shp2; assay: FlAsH inhibition of purified PTP catalytic domain, pNPP assay; format: biochemical
In short: (§4)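 Two set-ups, both using His6-tagged catalytic domain (50 nM) and pNPP in pH 7.0 3,3-dimethylglutarate buffer. In the first, enzyme is incubated with 125 nM test compound plus β-mercaptoethanol (0–1 mM), then activity is normalized to no-compound controls. In the second, there is no pre-incubation: pNPP at the enzyme's KM sits with a fixed compound level at 37 °C, enzyme starts the reaction, and A405 is followed continuously.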

P720C/H755C PTPH-1 [14] = assay: FlAsH inhibition of total PTP activity of crude E. coli lysates, pNPP; format: biochemical, human; settings: whole-cell E. coli lysate
In short: as §2

wild-type PTP1B [15] = assay: SDS/PAGE and fluorescence visualization of protein/FlAsH complexes; format: binding, human; settings: 6 μM FlAsH, UV visualization
V368C Shp2 [16] = target: T4, V368C Shp2; assay: FlAsH inhibition of purified PTP catalytic domain, pNPP assay; format: biochemical
In short: as §4

P720C/H755C PTPH-1 [17] = assay: FlAsH inhibition of purified PTP catalytic domain, pNPP assay; format: biochemical, human; settings: purified enzyme 50 nM, one equivalent of FlAsH
In short: as §1

V368C Shp2 [18] = target: T4, V368C Shp2; assay: SDS/PAGE and fluorescence visualization of protein/FlAsH complexes; format: binding; settings: 6 μM FlAsH, 2 μg enzyme, UV visualization, band at approximately 37 kD
P87C/A122C PTP1B [19] = target: T2, P87C/A122C PTP1B; assay: FlAsH inhibition of purified PTP catalytic domain, pNPP assay; format: biochemical; settings: purified enzyme 50 nM, time-dependent
In short: as §3

wild-type FAP-1 [20] = assay: FlAsH inhibition of total PTP activity of crude E. coli lysates, pNPP; format: biochemical, human; settings: whole-cell E. coli lysate, FlAsH concentrations that strongly inhibit the mutant
In short: as §2

P160C/V184C HePTP [21] = assay: FlAsH inhibition of purified PTP catalytic domain, pNPP assay; format: biochemical, human; settings: purified enzyme 50 nM, one equivalent of FlAsH
wild-type FAP-1 [22] = assay: FlAsH inhibition of purified PTP catalytic domain, pNPP assay; format: biochemical, human; settings: purified enzyme 50 nM, one equivalent of FlAsH
In short: as §1

P160C/V184C HePTP [23] = assay: FlAsH inhibition of total PTP activity of crude E. coli lysates, pNPP; format: biochemical, human; settings: whole-cell E. coli lysate
[24] = 500 nM FlAsH, continuous pNPP assay, no pre-incubation

O=C(O)c1ccccc1-c1c2ccc(=O)c([As]3SCCS3)c-2oc2c([As]3SCCS3)c(O)ccc12 [FlAsH]
fluorescent band of protein/FlAsH conjugate after SDS/PAGE (wild-type Shp2 [1]): not present | fluorescent band of protein/FlAsH conjugate after SDS/PAGE (P87C/A122C PTP1B [2]): strongly fluorescent band | inhibition of phosphatase activity (wild-type PTPH-1 [3]): not significantly inhibited | inhibition of total PTP activity of lysate (wild-type PTPH-1 [4]): no effects | inhibition of phosphatase activity (wild-type HePTP [5]): not significantly inhibited | time for phosphatase activity to decrease to 50% of initial rate (P87C PTP1B [6]): approximately 10 minutes | inhibition of total PTP activity of lysate (P2285C/Q2320C FAP-1 [7]): strongly inhibited | inhibition of total PTP activity of lysate (wild-type HePTP [8]): no effects | effect of FlAsH on enzymatic activity (wild-type PTP1B [9]): unaffected | protection of cysteines from modification by IAA (V368C Shp2 [10]): strongly protects C333, C367, and C368 | fluorescent band of protein/FlAsH conjugate after SDS/PAGE (P87C PTP1B [11]): fail to produce strongly fluorescent bands | inhibition of phosphatase activity (P2285C/Q2320C FAP-1 [12]): drastically reduced catalytic activity | effect of β-mercaptoethanol on FlAsH's inhibitory effects (wild-type Shp2 [13]; 125 nM FlAsH, varying β-ME): attenuates | time to 50% activity (wild-type Shp2 [13]; [24]): ~ 11 minutes | inhibition of total PTP activity of lysate (P720C/H755C PTPH-1 [14]): strongly inhibited | fluorescent band of protein/FlAsH conjugate after SDS/PAGE (wild-type PTP1B [15]): fail to produce strongly fluorescent bands | effect of β-mercaptoethanol on potency of FlAsH inhibition (V368C Shp2 [16]; 125 nM FlAsH, varying β-ME up to 8,000 times excess): no significant changes | time to 50% activity (V368C Shp2 [16]; [24]): ~ 7 minutes | inhibition of phosphatase activity (P720C/H755C PTPH-1 [17]): novel sensitivity to FlAsH | fluorescent band of protein/FlAsH conjugate after SDS/PAGE (V368C Shp2 [18]): strongly fluorescent band | inhibition by FlAsH (P87C/A122C PTP1B [19]): potently inhibited | inhibition of total PTP activity of lysate (wild-type FAP-1 [20]): no effects | inhibition of phosphatase activity (P160C/V184C HePTP [21]): drastically reduced catalytic activity | inhibition of phosphatase activity (wild-type FAP-1 [22]): not significantly inhibited | inhibition of total PTP activity of lysate (P160C/V184C HePTP [23]): strongly inhibited
